Screening results from PubChem BioAssay.
HUVEC inhibit = inhibitors of HUVEC proliferation, primary screen, cell-based, 384-well. CellTiter-Glo luminescence, 72 h; active compounds read low. viability, % at 10 µM (by protocol). actives 1.1% (n = 86,000);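 active = viability at or below 30%; inactive = viability above 30%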;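 also: 100% = median luminescence of DMSO-only cell control wells on each plate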
H69AR growth 86K = proliferation blockers of H69AR lung cancer cells, primary screen, cell-based, human, 86K library. H69AR lung tumor viability, ATP luminescence, 72 h; active compounds read low. viability, % at 10 µM. actives 6% (n = 85,000). AID 598, 2007;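 active = viability at or below 40%; inactive = viability above 40%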;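 also: multidrug resistant small cell line overexpressing MRP-1 efflux transporter; 100% = mean luminescence of untreated control wells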
Fibroblast inh = antiproliferative effect on LL 47 fibroblasts – human, LL 47 cells, CellTiter-Glo luminescence, primary screen | LL 47 human lung fibroblast viability, ATP luminescence; active compounds read low | viability, % at 10 µM | actives 1.1% (n = 85,000) | AID 719, 2007;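 active = viability at or below 50% in the single dose screen; inactive = viability above 50%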;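 also: compound exposure lasted 72 h before the ATP readout; 100% = median luminescence of untreated cell-only wells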
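Material: Human LL 47 lung fibroblast cells | Input: 1,150 cells/well | Buffer or medium: IMEM plus 15% FBS | Compound dosing: 0.1% DMSO in all compound wells | Times: Overnight cell rest, 72 h compound treatment at 37 °C | Signal: CellTiter-Glo luminescence measuring cellular ATP | Measure: % viability versus median cells-only luminescence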
HCT116 bCat-KO = primary screen for growth suppressors in beta-catenin knockout HCT116 cells (colon tumor, human); actives 1.5% (n = 140,000); AID 818, 2007; HCT116 beta-catenin knockout viability, CellTiter-Glo, 60 h; active compounds read low; viability, % at 10 µM;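 active = viability at or under a set limit, the compound median less 4 SD, cut at about 6% in these data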;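 also: 0% = Hyamine 1622 control at 20 µM and 100% = untreated cell control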
PTEN del growth = growth suppression of PTEN-null HCT116, primary screen, cell-based, CellTiter-Glo | HCT116 PTEN-null viability, 60 h; active compounds read low | viability, % at 10 µM | actives 1.2% (n = 140,000) | AID 827, 2007;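 active = viability at or below a set limit, 4 SD under the median of all tested compounds, cut at about 3.7% in these data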;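 also: PTEN knockout HCT116 line with beta catenin targeted HCT116 as companion control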
An asterisk follows results filed as active; nt = not tested or not shown. The entries come from a sample that favours hits as a whole.

SMILES	HUVEC inhibit	H69AR growth 86K	Fibroblast inh	HCT116 bCat-KO	PTEN del growth
Cc1cccc(-n2ncc3c(N4CCC5(CC4)OCCO5)ncnc32)c1	114.8	33.5*	88.3	nt	nt
N#CC1=C(N)NC(SCC(=O)Nc2ccccc2)=C(C#N)C12CCCC2	nt	nt	nt	100.4	90.6
CCOc1ccc2nc(NC3=NC(C)(C)C=C(C)N3)nc(C)c2c1	nt	nt	nt	5.0*	12.2
O=C(Nc1cccnc1)c1ccc(S(=O)(=O)N2CCCCCC2)cc1	78.9	77.4	102.3	89.2	96.9
CC1CCN(c2nc(/C=C/c3ccccc3)nc3ccccc23)CC1	nt	nt	nt	76.5	84.5
CCN(CC)c1ccc(C(=O)Nc2cccc(F)c2)cc1	46.9	25.0*	77.1	17.5	26.7
Cc1ccccc1N1C(S)=C(C#N)C(=O)NC12CCCCC2	nt	nt	nt	84.2	85.5
CCN(CC)CC(=O)Nc1c(C)cc(C)cc1C	96.3	nt	104.8	85.2	83.9
CCc1ccccc1NCC(=O)Nc1ccc(Cl)c(C(F)(F)F)c1	nt	nt	nt	69.5	58.5
Cc1ccc(NC(=S)N/N=C/c2ccc([N+](=O)[O-])s2)cc1	nt	nt	nt	1.6*	1.8*
CCOC(=O)c1[nH]c2cc(OC)c(OC)cc2c1NC(=O)c1ccc2c(c1)OCO2	88.4	26.1*	68.1	102.0	112.2
COc1cc2c(cc1NC(=O)CN1CCN(S(=O)(=O)c3ccccc3F)CC1)oc1ccccc12	39.9	39.6*	67.2	78.0	75.3
O=C(CCCCn1c(=O)c2ccccc2n(Cc2ccc(F)cc2Cl)c1=O)NCc1ccco1	64.0	24.3*	88.1	61.1	64.7
O=C(Nc1cccc(-c2cn3ccccc3n2)c1)c1cc2ccccc2oc1=O	nt	nt	nt	2.8*	1.8*
CC(C)(C)n1nnnc1CN(Cc1ccco1)Cc1cc2cc3c(cc2[nH]c1=O)OCO3	81.5	35.4*	85.9	76.2	71.0
Cc1ccc(S(=O)(=O)Nc2ccc3c(c2)c2c(n3S(=O)(=O)c3ccc(C)cc3)CCCC2=O)cc1	nt	nt	nt	83.5	72.0
Cc1cccc2cc(CN(Cc3ccccc3)C(=O)c3cccc(F)c3)c(Cl)nc12	nt	nt	nt	62.6	63.5
CC(C)OC(=O)CC(=O)CSc1nc2c(cc1C#N)CCC2	81.2	23.7*	92.7	27.2	15.1
O=C(CCN1CCC(c2ccccc2)C1)c1cccs1 (configuration not stated)	nt	nt	nt	15.8	2.8*
CCOC(=O)c1c(CSc2ccccc2)n(C)c2cc(Br)c(OCC(O)CNC(CO)(CO)CO)cc12 (configuration not stated)	nt	nt	nt	1.5*	2.1*
O=C(Nc1nnc(COc2ccccc2)s1)C1CCN(S(=O)(=O)c2ccc(Cl)cc2)CC1	77.1	33.0*	80.5	88.9	86.6
CCCOc1ccc(NC(=O)OC2CCN(C)CC2)cc1	nt	nt	nt	95.5	92.4
Cc1ccc(C(=O)Oc2oc(-c3ccco3)nc2C=Nc2ccc(Cl)cc2)cc1	68.8	49.6	99.5	96.5	101.5
Nc1nc(Nc2ccc(Cl)cc2)nc2ccccc12	56.3	21.0*	80.7	16.9	22.0
COc1ccc2c(c1OC)C(=O)N1c3ccccc3C(=O)N(c3ccccc3)C21 (configuration not stated)	67.8	1.0*	93.4	52.2	59.5
SMILES	HUVEC inhibit	H69AR growth 86K	Fibroblast inh	HCT116 bCat-KO	PTEN del growth
CS(=O)(=O)CCC(C(=O)OCc1ccc(Cl)cc1)N1C(=O)c2ccccc2C1=O (configuration not stated)	nt	nt	nt	91.5	108.8
CCN(c1ccccc1)S(=O)(=O)c1ccc(OC)c(OC)c1	119.3	104.7	91.0	100.4	106.3
CCOc1ccc(-c2noc(-c3ccncc3)n2)cc1OCC	109.8	68.3	102.8	111.3	97.3
Cc1cc(N2CCN(c3ccc([N+](=O)[O-])c4cccnc34)CC2)c2ccccc2n1	nt	nt	nt	3.5*	22.9
COc1ccc(C2=NN(CN3C(=O)C(=O)c4ccccc43)C(c3ccc(OC)cc3)C2)cc1 (configuration not stated)	nt	nt	nt	73.4	54.1
N#CC(c1ccc(Cl)cc1)c1ccc2c(C(F)(F)F)cc(C(F)(F)F)nc2n1 (configuration not stated)	27.2*	4.6*	18.5*	0.9*	0.8*
Cc1cc(Cl)ccc1OCCCC(=O)N1CCN(C)CC1	97.5	83.0	89.3	75.6	79.0
CCOC(=O)N1CCN(C(=O)c2ccccc2CCc2ccccc2)CC1	95.8	72.1	101.1	79.0	94.1
CCCC(=O)NC(C)C(c1cccs1)N1CCN(C)CC1 (configuration not stated)	89.9	96.9	99.7	94.9	100.7
CC1Cc2ccccc2N1C(=O)CSc1nc2c(c(=O)n(C)c(=O)n2C)n1Cc1ccc(F)cc1 (configuration not stated)	50.0	11.4*	30.1*	nt	nt
O=C(Nc1cc(N2CCOCC2)ncn1)NC1(C(F)(F)F)Oc2ccccc2O1	68.4	27.0*	89.0	59.9	67.2
Cn1nnnc1SCCNC/C=C/c1ccccc1	95.2	91.8	114.2	94.1	103.5
COC(=O)c1ccccc1NC1=C/C(=N\S(=O)(=O)c2cccs2)c2ccccc2C1=O	4.0*	22.7*	5.7*	1.8*	1.7*
CN(C)c1nc(-c2ccccc2)c2cnn(Cc3ccccc3)c2n1	72.8	19.4*	81.4	65.8	55.5
O=S(=O)(c1ccccc1Cl)N1CCC(O)(c2ccc3c(c2)OCO3)CC1	97.8	nt	90.0	90.3	89.3
COc1ccc(/C=C/C(=O)NCCn2c(C)cc3ccccc32)cc1OC	nt	nt	nt	70.8	67.8
CCCC(=O)OCCNc1cc(Sc2nc3ccccc3[nH]2)c2nonc2c1[N+](=O)[O-]	nt	nt	nt	3.6*	3.6*
COc1ccc(N(C(=O)c2ccccc2OC(C)=O)C(C)C2CC2)cc1 (configuration not stated)	85.8	101.1	92.0	78.0	78.7
CCOC(=O)c1cc2sc(C)cc2n1CC(=O)NCCc1ccccc1	82.5	26.9*	101.3	83.5	96.1
CCOc1ccccc1C(=O)N1CCC(n2nnc3cc(C)ccc32)CC1	100.7	89.1	101.3	84.4	87.7
Cc1nnc2n(c1=O)N=C(c1ccc(Cl)cc1)CS2	nt	nt	nt	84.8	93.8
O=C(CC1(O)C(=O)N(Cc2cccc3ccccc23)c2ccccc21)c1cccnc1 (configuration not stated)	39.6	19.7*	53.1	11.6	13.5
Cn1cc(SCC(=O)O)c2ccccc21	97.2	72.1	101.1	90.2	106.1
Nc1nnc(SCc2ccc(Cl)cc2)s1	97.6	99.6	107.3	0.8*	0.8*
CCc1cccc(NC(=O)CSCc2cc(=O)[nH][nH]2)c1	91.1	91.7	95.5	106.6	97.7
C=C(C)COc1ccc(-c2n[nH]c(C)c2-c2ccc(OC)cc2)c(O)c1	10.7*	13.6*	33.1*	1.3*	1.4*
O=C(CSc1oc(-c2ccc(F)cc2)nc1S(=O)(=O)c1ccc(F)cc1)NCC1CCCO1 (configuration not stated)	61.2	49.3	14.4*	21.0	8.7
Cc1[nH]n2c(=O)c3c(nc2c1-c1ccc(Cl)cc1)CCC3	45.2	25.9*	72.6	14.7	16.3
